Results on eleven compounds are retold here after ChEMBL document CHEMBL3272280, “Prostaglandin isosteres. 1. (8-Aza-, 8,10-diaza-, and 8-aza-11-thia)-9-oxoprostanoic acids and their derivatives” (J Med Chem, 1977).

Data set [1] is filed under the species Mus musculus. Briefly: Binding affinity to prostaglandin receptor in Charles River CD-1 mouse ovary assessed as increase in cAMP accumulation using [8-14C]adenine at 100 ug/ml after 30 mins relative to control. The class given is tissue-based. The note with it: Female gonad. In short, it runs like this: (§1)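 Virgin female mice over 70 days old; three ovaries per tube (15-25 mg), denuded of fat, preincubated 60 min at 37 °C in aerated Krebs-Ringer phosphate buffer pH 7.2 with 1 μCi [8-14C]adenine to label ATP. Then 0.2 mL 0.05 M theophylline in 0.15 M NaCl plus compound in 0.1 mL Me2SO added; 30 min, 37 °C. TCA stop, homogenization, [14C]-cAMP isolated including paper chromatography.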

The species named for data set [2] is Mus musculus. Briefly: Binding affinity to prostaglandin receptor in Charles River CD-1 mouse ovary assessed as increase in cAMP accumulation using [8-14C]adenine at 25 ug/ml after 30 mins relative to control. To be noted: Female gonad. In kind it is tissue-based. An outline of the steps:
as §1

The nature of data set [3]: Retardation factor, Rf of the compound. In kind it is physicochemical. In short, it runs like this:
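Thin-layer chromatography on SiO2 plates; eluent A, CHCl3-CH3OH-HOAc (98:1:1), other eluents as designated.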

The species entered for a further data set is Rattus norvegicus. Kind of data set: Displacement of [3H-PGE1] from Sprague-Dawley rat kidney prostaglandin receptor after 60 mins by scintillation counting analysis. An outline of the steps:
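Kidney plasma membrane binding fraction from male rats (120-150 g); 125 μg of it incubated with 0.4 ng [3H]-PGE1 and test compound, 60 min, 37 °C. Diluted with 0.01 M Tris HCl-saline pH 7.5, bound label collected by filtration, rinsed, counted by liquid scintillation. Duplicate runs at each of three concentrations.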

The species entered for data set [4] is Mus musculus. Briefly: Binding affinity to prostaglandin receptor in Charles River CD-1 mouse ovary assessed as increase in cAMP accumulation using [8-14C]adenine at 1 ug/ml after 30 mins relative to control. In kind it is tissue-based. The note with it: Female gonad. An outline of the steps: as §1
Data set [5] is filed under the species Mus musculus. Briefly: Binding affinity to prostaglandin receptor in Charles River CD-1 mouse ovary assessed as increase in cAMP accumulation using [8-14C]adenine at 10 ug/ml after 30 mins relative to control. To be noted: Female gonad. The class given is tissue-based. In short, it runs like this:
as §1

For data set [6], the species on record is Mus musculus. Kind of data set: Binding affinity to prostaglandin receptor in Charles River CD-1 mouse ovary assessed as increase in cAMP accumulation using [8-14C]adenine at 0.05 ug/ml after 30 mins relative to control. The class given is tissue-based. The note with it: Female gonad. An outline of the steps: as §1
The species entered for data set [7] is Mus musculus. Kind of data set: Binding affinity to prostaglandin receptor in Charles River CD-1 mouse ovary assessed as increase in cAMP accumulation using [8-14C]adenine at 0.01 ug/ml after 30 mins relative to control. In kind it is tissue-based. To be noted: Female gonad. An outline of the steps:
as §1

The species named for data set [8] is Mus musculus. Kind of data set: Binding affinity to prostaglandin receptor in Charles River CD-1 mouse ovary assessed as increase in cAMP accumulation using [8-14C]adenine at 0.1 ug/ml after 30 mins relative to control. The class given is tissue-based. To be noted: Female gonad. An outline of the steps: as §1
For data set [9], the species on record is Mus musculus. Kind of data set: Binding affinity to prostaglandin receptor in Charles River CD-1 mouse ovary assessed as increase in cAMP accumulation using [8-14C]adenine at 200 ug/ml after 30 mins relative to control. The class given is tissue-based. To be noted: Female gonad. An outline of the steps: as §1
Data set [10] is filed under the species Mus musculus. Kind of data set: Binding affinity to prostaglandin receptor in Charles River CD-1 mouse ovary assessed as increase in cAMP accumulation using [8-14C]adenine at 50 ug/ml after 30 mins relative to control. The class given is tissue-based. To be noted: Female gonad. An outline of the steps: as §1
Data set [11] is described as follows: Dissociation constant, pKa of the compound. In kind it is physicochemical.

On to `O=C(O)CCCCCCN1C(=O)CS(=O)(=O)C1CCC(O)COc1ccc(F)cc1` (mixture of isomers), for which the fold change (FC) came to 7 in the data set filed under Mus musculus [1] and 2 in the data set filed under Mus musculus [2]. For the same compound, in data set [3], the Rf was 0.13.
Compound `CCCCCC(O)CCC1SCC(=O)N1CCCCCCC(=O)O` (mixture of isomers) showed an Activity in the data set filed under Rattus norvegicus of 0.39 µgequiv. Besides, the fold change (FC) turned out to be 1.4 in the data set listed under Mus musculus [4], 25 in the data set filed under Mus musculus [1] and 8 in the data set filed under Mus musculus [2]. For the same compound, the Rf in data set [3] was 0.12.
Consider `CCCCC[C@H](O)/C=C/[C@H]1[C@H](O)CC(=O)[C@@H]1CCCCCCC(=O)O`, for which, in the data set filed under Rattus norvegicus, the Activity came out at 1 ngequiv. Besides, the fold change (FC) in the data set filed under Mus musculus [5] is 60; in the data set listed under Mus musculus [4], 54; in the data set listed under Mus musculus [6] it was 25; in the data set filed under Mus musculus [1] it was 62; in the data set listed under Mus musculus [7] it was 8; in the data set filed under Mus musculus [8], 29. Moreover, in the data set filed under Mus musculus [2], the fold change (FC) amounted to 62.
In the data set filed under Rattus norvegicus, `CCCCCCCCC1CCC(=O)N1CCCCCCC(=O)O` (racemic) gave an Activity of 8.3 µgequiv. The fold change (FC) was determined as 0.7 in the data set filed under Mus musculus [4], 13 in the data set filed under Mus musculus [1] and 8 in the data set listed under Mus musculus [2]. For the same compound, the Rf in data set [3] was 0.25.
Regarding `CCCCCCCCc1c[nH]c(=O)n1CCCCCCC(=O)O`, the Activity in the data set filed under Rattus norvegicus is 19.6 µgequiv. Also, the fold change (FC) in the data set listed under Mus musculus [1] was determined as 9; in the data set listed under Mus musculus [2] it was 5. The Rf in [3] is reported as 0.84.
Taken in the same sequence, the figures for `CCCCCCCCC1C(=O)NC(=O)N1CCCCCCC(=O)O` (racemic) were 5 µgequiv, 6, 3 and 0.2.
Take `CCCCCC(O)CCCC(CCCCCCC(=O)O)C(C)=O` (configuration not stated): the Activity in the data set listed under Rattus norvegicus was determined as 833 ngequiv. The fold change (FC) in the data set listed under Mus musculus [5] worked out at 11; in the data set listed under Mus musculus [4], 2; in the data set filed under Mus musculus [1], 23; in the data set filed under Mus musculus [9], 16; in the data set filed under Mus musculus [2] it was 14; in the data set filed under Mus musculus [10] it was 16.
Take `CCCCCC(O)CCC1N(CCCCCCC(=O)O)C(=O)CS1(=O)=O` (mixture of isomers): the Activity in the data set listed under Rattus norvegicus was found to be 0.06 µgequiv. In addition, the fold change (FC) in the data set listed under Mus musculus [5] is 23; in the data set listed under Mus musculus [4], 5; in the data set filed under Mus musculus [1], 37; in the data set filed under Mus musculus [2], 27. Further, in data set [3], the Rf stood at 0.24.
As to `CCCCCC(O)CCCC(CCCCCCC(=O)O)S(C)(=O)=O` (configuration not stated), the fold change (FC) in the data set listed under Mus musculus [5] was 24; in the data set filed under Mus musculus [4], 14; in the data set listed under Mus musculus [1] it was 38; in the data set filed under Mus musculus [8], 2; in the data set filed under Mus musculus [2], 27.
For the compound `CCCCCC(O)CCC1CCC(=O)N1CCCCCCC(=O)O` (mixture of isomers), in the data set listed under Rattus norvegicus, the Activity came out at 4.6 µgequiv. Also, the values for the fold change (FC) in the data set filed under Mus musculus [4], in the data set filed under Mus musculus [1] and in the data set filed under Mus musculus [2] were 0.9, 18 and 8, respectively. This compound also had a Rf in [3] of 0.15. The compound also returned a pKa in data set [11] of 5.25.
In the case of `CCCCC[C@H](O)CC[C@H]1CCC(=O)[C@@H]1CCCCCCC(=O)O`, the fold change (FC) in the data set listed under Mus musculus [5] was 25; in the data set filed under Mus musculus [4], 10; in the data set listed under Mus musculus [2], 26; in the data set listed under Mus musculus [10] it was 19.
